This note sets out measurements from ChEMBL document CHEMBL1148440, “4-(tetralin-1-yl)- and 4-(naphthalen-1-yl)alkyl derivatives of 1-cyclohexylpiperazine as sigma receptor ligands with agonist sigma2 activity” (J Med Chem, 2004).

Each structure is given as a SMILES string.

Chain of D(2) dopamine receptor (P61169 whole entry): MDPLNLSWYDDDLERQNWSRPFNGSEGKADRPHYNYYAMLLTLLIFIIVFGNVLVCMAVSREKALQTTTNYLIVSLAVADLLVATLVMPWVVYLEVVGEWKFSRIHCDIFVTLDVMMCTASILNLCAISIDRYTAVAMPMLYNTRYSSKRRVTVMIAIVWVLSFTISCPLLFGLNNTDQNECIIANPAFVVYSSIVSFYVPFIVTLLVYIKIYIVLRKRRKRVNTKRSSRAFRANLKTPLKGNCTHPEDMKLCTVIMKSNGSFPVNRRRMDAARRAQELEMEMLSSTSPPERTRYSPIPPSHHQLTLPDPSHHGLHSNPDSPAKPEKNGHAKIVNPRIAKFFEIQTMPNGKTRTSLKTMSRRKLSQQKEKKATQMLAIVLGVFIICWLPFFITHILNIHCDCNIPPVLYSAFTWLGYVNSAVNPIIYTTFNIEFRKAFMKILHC
Chain of Sigma non-opioid intracellular receptor 1 (Homo sapiens) (Q99720 whole entry): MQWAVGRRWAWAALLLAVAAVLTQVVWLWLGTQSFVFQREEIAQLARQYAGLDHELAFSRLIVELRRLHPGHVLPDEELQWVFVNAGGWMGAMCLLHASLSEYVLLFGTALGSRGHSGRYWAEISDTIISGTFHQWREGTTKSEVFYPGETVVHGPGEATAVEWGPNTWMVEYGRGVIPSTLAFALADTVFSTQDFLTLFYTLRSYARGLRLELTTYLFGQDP

One assay concerns the target D(2) dopamine receptor (Rattus norvegicus, UniProt P61169). The experiment in a line: In vitro binding affinity at Dopamine receptor D2 in rat striatum by [3H]spiroperidol displacement. The assay is classed as tissue-based. The essentials: (§1)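 Competition binding was run with radioligand displacement: [3H]spiroperidol for D2-like, [3H]prazosin for α1 and [3H]granisetron for 5-HT3. D2 values are the mean of three independent experiments.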
Regarding `COc1cccc2c1CCCC2CCCCCN1CCN(C2CCCCC2)CC1` (stereo not given), the inhibition constant Ki came out at 2450 nM.
On the same count and under the same terms, to `COc1cccc2c1CCCC2N1CCN(C2CCCCC2)CC1` (stereo not given) belongs 1160 nM; to `COc1ccc2c(c1)C(CCCN1CCN(C3CCCCC3)CC1)CCC2` (stereo not given), 479 nM.
Same read-out and setting: to `COc1cccc2c1CCCC2CN1CCN(C2CCCCC2)CC1` (stereo not given) belongs 4260 nM; to `COc1cccc2c1CCCC2CCN1CCN(C2CCCCC2)CC1` (stereo not given), 1620 nM; to `COc1cccc2c1CCCC2CCCCN1CCN(C2CCCCC2)CC1` (stereo not given), 3670 nM.
Take `COc1cccc2c1CCCC2CCCCCCN1CCN(C2CCCCC2)CC1` (stereo not given): the Ki amounted to 3480 nM.
Same read-out and setting: to `COc1cccc2c1CCCC2CCCN1CCN(C2CCCCC2)CC1` (stereo not given) belongs 604 nM.

Another assay is filed under the species Cavia porcellus. The experiment in a line: Inhibition of electrically stimulated contractions of the isolated guinea pig badder. In kind it is functional.
In the case of `COc1cccc2c1CCCC2CCCCCN1CCN(C2CCCCC2)CC1` (stereo not given), the response was half-maximal at 4900 nM (EC50).
The same measure, in the same setting: to `COc1cccc2c1CCCC2N1CCN(C2CCCCC2)CC1` (stereo not given) belongs 6970 nM; to `COc1cccc2c1CCCC2CN1CCN(C2CCCCC2)CC1` (stereo not given), 11500 nM; to `COc1cccc2c1CCCC2CCN1CCN(C2CCCCC2)CC1` (stereo not given), 16100 nM.
The same measure, in the same setting: the same measure for `COc1cccc2c1CCC[C@@H]2CCCN1CCN(C2CCCCC2)CC1`: 1500 nM; for `c1ccc2c(CCCN3CCN(C4CCCCC4)CC3)cccc2c1`: 1820 nM.
In turn, `Cc1ccccc1NC(=N)Nc1ccccc1C` [DITOLYLGUANIDINE] had an EC50 of 6900 nM.
On the same count and under the same terms, to `COc1cccc2c1CCCC2CCCCN1CCN(C2CCCCC2)CC1` (stereo not given) belongs 9940 nM; to `COc1cccc2c1CCCC2CCCCCCN1CCN(C2CCCCC2)CC1` (stereo not given), 25300 nM.
On the same count and under the same terms, to `COc1cccc2c1CCCC2CCCN1CCN(C2CCCCC2)CC1` (stereo not given) belongs 2620 nM.

The next assay addresses Sigma non-opioid intracellular receptor 1 (Homo sapiens) (UniProt Q99720). The experiment in a line: Binding affinity ratio of sigma 2 receptor to that of sigma 1 receptor. The procedure, abridged: (§2)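 Sigma-1 binding used guinea pig brain membranes without cerebellum with (+)-[3H]pentazocine. […] IC50 came from 6–9 drug concentrations in two or three experiments with duplicate samples, then converted to apparent Ki. Ratios are computed from these Ki values.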
For the molecule `COc1cccc2c1CCCC2N1CCN(C2CCCCC2)CC1` (stereo not given), the Ratio was determined as 20.
Still for that read-out and setting: to `COc1cccc2c1CCCC2CN1CCN(C2CCCCC2)CC1` (stereo not given) belongs 53; to `COc1cccc2c1CCCC2CCN1CCN(C2CCCCC2)CC1` (stereo not given), 13.
Still for that read-out and setting: the same measure for `COc1cccc2c1CCCC2CCCCCCN1CCN(C2CCCCC2)CC1` (stereo not given): 34.

A further assay has the same target. The assay is described as follows: Binding affinity ratio of sigma 1 receptor to that of sigma 2 receptor. The essentials: as §2
Consider `COc1cccc2c1CCCC2CCCCCN1CCN(C2CCCCC2)CC1` (stereo not given), for which the Ratio is 4.3.
Regarding `COc1ccc2c(c1)C(CCCN1CCN(C3CCCCC3)CC1)CCC2` (stereo not given), the Ratio is 7.4.
Still for that read-out and setting: to `c1ccc2c(CCCN3CCN(C4CCCCC4)CC3)cccc2c1` belongs 3.1.

The next assay addresses T1, Serotonin 3 (5-HT3) receptor (Rattus norvegicus, UniProt P35563+Q9JJ16).
T1 sequence (P35563 whole entry): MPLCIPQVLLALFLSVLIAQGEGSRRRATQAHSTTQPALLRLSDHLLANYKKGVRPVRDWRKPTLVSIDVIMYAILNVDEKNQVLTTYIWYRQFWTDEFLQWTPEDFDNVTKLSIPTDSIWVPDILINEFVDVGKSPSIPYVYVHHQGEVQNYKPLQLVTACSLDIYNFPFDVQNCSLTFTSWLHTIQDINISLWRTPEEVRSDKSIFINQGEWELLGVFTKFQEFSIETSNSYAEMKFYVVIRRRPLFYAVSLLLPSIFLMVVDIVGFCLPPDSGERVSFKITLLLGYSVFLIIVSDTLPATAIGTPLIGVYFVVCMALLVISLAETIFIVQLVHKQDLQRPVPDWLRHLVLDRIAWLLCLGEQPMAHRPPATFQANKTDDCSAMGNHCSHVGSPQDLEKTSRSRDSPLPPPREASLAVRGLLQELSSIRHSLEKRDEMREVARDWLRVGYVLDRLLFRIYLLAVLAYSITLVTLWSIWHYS
T1 sequence (Q9JJ16 whole entry): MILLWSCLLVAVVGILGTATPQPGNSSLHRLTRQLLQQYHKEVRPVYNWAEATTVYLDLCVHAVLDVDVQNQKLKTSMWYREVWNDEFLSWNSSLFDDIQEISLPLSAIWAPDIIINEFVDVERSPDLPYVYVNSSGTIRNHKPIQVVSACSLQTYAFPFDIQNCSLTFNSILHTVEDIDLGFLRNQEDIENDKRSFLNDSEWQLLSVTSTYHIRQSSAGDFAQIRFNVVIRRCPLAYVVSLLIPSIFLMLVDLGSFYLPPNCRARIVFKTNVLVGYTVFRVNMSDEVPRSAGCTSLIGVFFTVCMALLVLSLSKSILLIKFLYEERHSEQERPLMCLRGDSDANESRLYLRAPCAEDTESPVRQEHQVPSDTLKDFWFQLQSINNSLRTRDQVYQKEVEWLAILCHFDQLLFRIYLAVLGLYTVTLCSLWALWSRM
The experiment in a line: In vitro binding affinity at serotonin 5-hydroxytryptamine 3 receptor in rat cortex by [3H]granisetron displacement. The essentials:
as §1
For the molecule `COc1cccc2c1CCCC2CCCCCN1CCN(C2CCCCC2)CC1` (stereo not given), the inhibition constant Ki was over 700 nM.
Take `COc1cccc2c1CCCC2N1CCN(C2CCCCC2)CC1` (stereo not given): the Ki is over 700 nM.
The same measure, in the same setting: to `COc1ccc2c(c1)C(CCCN1CCN(C3CCCCC3)CC1)CCC2` (stereo not given) belongs over 700 nM; to `COc1cccc2c1CCCC2CN1CCN(C2CCCCC2)CC1` (stereo not given), over 700 nM; to `COc1cccc2c1CCCC2CCN1CCN(C2CCCCC2)CC1` (stereo not given), over 700 nM.
Still for that read-out and setting: the same measure for `COc1cccc2c1CCC[C@@H]2CCCN1CCN(C2CCCCC2)CC1`: over 700 nM; for `c1ccc2c(CCCN3CCN(C4CCCCC4)CC3)cccc2c1`: over 700 nM; for `COc1cccc2c1CCCC2CCCCN1CCN(C2CCCCC2)CC1` (stereo not given): over 700 nM.
Same read-out and setting: the same measure for `COc1cccc2c1CCCC2CCCCCCN1CCN(C2CCCCC2)CC1` (stereo not given): over 700 nM.
In turn, `COc1cccc2c1CCCC2CCCN1CCN(C2CCCCC2)CC1` (stereo not given) showed a Ki of over 700 nM.

A further assay deals with Sigma 2 receptor. The assay is described as follows: In vitro binding affinity at opioid sigma-2 receptor in rat liver membranes by [3H]DTG displacement in the presence of 1 uM (+)-pentazocine. The assay is classed as cell membranes, Membrane.
In the case of `COc1cccc2c1CCCC2N1CCN(C2CCCCC2)CC1` (stereo not given), the Ki is 7.9 nM.

For a further assay, the target named is Sigma 2 receptor. The experiment in a line: In vitro binding affinity at opioid sigma-2 receptor in rat liver membranes by [3H]-DTG displacement in the presence of 1 uM (+)-pentazocine. In kind it is cell membranes, Membrane.
For `COc1cccc2c1CCCC2CCCCCN1CCN(C2CCCCC2)CC1` (stereo not given), the Ki was found to be 0.35 nM.
Same read-out and setting: to `COc1ccc2c(c1)C(CCCN1CCN(C3CCCCC3)CC1)CCC2` (stereo not given) belongs 1.22 nM.
Same read-out and setting: the same measure for `COc1cccc2c1CCCC2CN1CCN(C2CCCCC2)CC1` (stereo not given): 16.4 nM; for `COc1cccc2c1CCCC2CCN1CCN(C2CCCCC2)CC1` (stereo not given): 21.1 nM; for `COc1cccc2c1CCC[C@@H]2CCCN1CCN(C2CCCCC2)CC1`: 2.09 nM.
On the same count and under the same terms, to `c1ccc2c(CCCN3CCN(C4CCCCC4)CC3)cccc2c1` belongs 0.69 nM; to `COc1cccc2c1CCCC2CCCCN1CCN(C2CCCCC2)CC1` (stereo not given), 3.58 nM.
With `COc1cccc2c1CCCC2CCCCCCN1CCN(C2CCCCC2)CC1` (stereo not given), the Ki worked out at 103 nM.
The same measure, in the same setting: to `COc1cccc2c1CCCC2CCCN1CCN(C2CCCCC2)CC1` (stereo not given) belongs 0.34 nM.

In a further assay the target is T2, Adrenergic receptor alpha-1 (Rattus norvegicus, UniProt P15823+P23944+P43140).
T2 sequence (P15823 whole entry): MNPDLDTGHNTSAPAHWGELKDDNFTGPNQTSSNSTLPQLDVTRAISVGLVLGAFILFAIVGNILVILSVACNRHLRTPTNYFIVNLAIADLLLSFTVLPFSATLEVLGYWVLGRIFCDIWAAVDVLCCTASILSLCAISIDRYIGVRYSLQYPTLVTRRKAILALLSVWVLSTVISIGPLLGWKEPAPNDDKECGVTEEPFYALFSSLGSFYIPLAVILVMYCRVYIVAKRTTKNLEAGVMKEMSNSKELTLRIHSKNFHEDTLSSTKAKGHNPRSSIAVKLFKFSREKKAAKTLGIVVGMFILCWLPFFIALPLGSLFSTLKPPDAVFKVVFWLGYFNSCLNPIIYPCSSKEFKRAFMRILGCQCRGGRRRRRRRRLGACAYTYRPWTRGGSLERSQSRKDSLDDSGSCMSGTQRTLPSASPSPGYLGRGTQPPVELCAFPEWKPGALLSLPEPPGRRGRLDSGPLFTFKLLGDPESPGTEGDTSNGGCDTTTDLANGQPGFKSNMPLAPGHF
T2 sequence (P23944 whole entry): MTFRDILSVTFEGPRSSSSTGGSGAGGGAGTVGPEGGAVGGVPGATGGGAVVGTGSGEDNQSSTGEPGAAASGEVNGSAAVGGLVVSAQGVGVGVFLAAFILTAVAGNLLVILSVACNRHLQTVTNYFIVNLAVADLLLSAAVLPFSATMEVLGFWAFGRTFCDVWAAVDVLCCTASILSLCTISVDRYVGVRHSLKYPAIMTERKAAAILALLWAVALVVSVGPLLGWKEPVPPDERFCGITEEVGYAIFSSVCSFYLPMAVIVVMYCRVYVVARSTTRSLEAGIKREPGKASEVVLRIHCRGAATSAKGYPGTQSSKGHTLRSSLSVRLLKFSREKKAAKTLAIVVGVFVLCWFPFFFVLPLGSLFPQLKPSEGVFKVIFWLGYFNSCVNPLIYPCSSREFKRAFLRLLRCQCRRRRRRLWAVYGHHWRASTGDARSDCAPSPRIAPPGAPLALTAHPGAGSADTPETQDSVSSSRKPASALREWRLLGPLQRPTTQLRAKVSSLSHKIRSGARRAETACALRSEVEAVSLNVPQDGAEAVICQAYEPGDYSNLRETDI
T2 sequence (P43140 whole entry): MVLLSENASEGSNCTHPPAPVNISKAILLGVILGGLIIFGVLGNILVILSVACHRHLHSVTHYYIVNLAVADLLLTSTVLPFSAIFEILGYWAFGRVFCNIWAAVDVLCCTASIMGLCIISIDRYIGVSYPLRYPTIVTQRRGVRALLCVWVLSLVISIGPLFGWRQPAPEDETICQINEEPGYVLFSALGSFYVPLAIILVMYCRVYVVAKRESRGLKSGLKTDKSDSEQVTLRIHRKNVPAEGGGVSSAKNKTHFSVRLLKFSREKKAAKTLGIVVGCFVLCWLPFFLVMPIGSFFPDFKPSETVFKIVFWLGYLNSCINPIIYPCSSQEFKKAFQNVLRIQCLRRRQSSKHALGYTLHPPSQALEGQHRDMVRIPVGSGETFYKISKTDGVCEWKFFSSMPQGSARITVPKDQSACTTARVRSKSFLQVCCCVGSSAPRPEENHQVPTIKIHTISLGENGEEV
The experiment in a line: In vitro binding affinity at alpha-1 adrenergic receptor in rat cortex by [3H]prazosin displacement. The procedure, abridged:
as §1
With `COc1cccc2c1CCCC2CCCCCN1CCN(C2CCCCC2)CC1` (stereo not given), the inhibition constant Ki is over 7500 nM.
Same read-out and setting: to `COc1cccc2c1CCCC2N1CCN(C2CCCCC2)CC1` (stereo not given) belongs over 7500 nM; to `COc1ccc2c(c1)C(CCCN1CCN(C3CCCCC3)CC1)CCC2` (stereo not given), over 7500 nM; to `COc1cccc2c1CCCC2CN1CCN(C2CCCCC2)CC1` (stereo not given), over 7500 nM.
Same read-out and setting: the same measure for `COc1cccc2c1CCCC2CCN1CCN(C2CCCCC2)CC1` (stereo not given): over 7500 nM.
Still for that read-out and setting: to `COc1cccc2c1CCC[C@@H]2CCCN1CCN(C2CCCCC2)CC1` belongs over 7500 nM.
On to `c1ccc2c(CCCN3CCN(C4CCCCC4)CC3)cccc2c1`, for which the Ki is over 7500 nM.
The same measure, in the same setting: to `COc1cccc2c1CCCC2CCCCN1CCN(C2CCCCC2)CC1` (stereo not given) belongs over 7500 nM; to `COc1cccc2c1CCCC2CCCCCCN1CCN(C2CCCCC2)CC1` (stereo not given), over 7500 nM; to `COc1cccc2c1CCCC2CCCN1CCN(C2CCCCC2)CC1` (stereo not given), over 7500 nM.
